# Test results taken from ChEMBL document CHEMBL1143161, “Non-charged thiamine analogs as inhibitors of enzyme transketolase” (Bioorg Med Chem Lett, 2008).
# Experiments:
# [1] = tested on: Cc1c(Cc2cnc(C3CC3)nc2N)csc1CCO; assay: (§1) Ratio of kcat to Km for thiamine […]
# In short: (§2)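 Enzymatic TPPK assay with kcat/Km derived, run in triplicate. The value is the average, with data within 2-fold of the mean.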
# [2] = tested on: Cc1c(Cc2cnc(C(F)(F)F)nc2N)csc1CCO; assay: as §1; in short: as §2
# [3] = tested on: Cc1c(Cc2cnc(-c3ccccc3)nc2N)csc1CCO; assay: as §1; in short: as §2
# [4] = tested on: Cc1ncc(Cc2csc(CCO)c2C)c(N)n1; assay: as §1; in short: as §2
# [5] = tested on: CC(=O)Nc1ncc(Cc2csc(CCO)c2C)c(N)n1; assay: as §1; in short: as §2
# [6] = tested on: Cc1ncc(Cn2c(C)c(CCO)sc2=O)c(N)n1; assay: as §1; in short: as §2
# [7] = tested on: Cc1ncc(C[n+]2csc(CCO)c2C)c(N)n1; assay: as §1; in short: as §2
# [8] = tested on: Cc1ncc(Cc2c(C)c(CCO)nn2C)c(N)n1; assay: as §1; in short: as §2
# Cc1c(Cc2cncnc2N)csc1CCO = assay: as §1; in short: as §2
# [9] = tested on: Cc1c(Cc2cnc(C(C)C)nc2N)csc1CCO; assay: as §1; in short: as §2
substance,measurement,setting,value
"Thiamine pyrophosphokinase 1 (Homo sapiens), Q9H3S4",kcat/Km,[1],2.7 10^-5/nM/s
same,kcat/Km,[2],8.5 10^-4/nM/s
same,kcat/Km,[3],1 10^-6/nM/s
same,kcat/Km,[4],3.4 10^-5/nM/s
same,kcat/Km,[5],1.1 10^-6/nM/s
same,kcat/Km,[6],1 10^-5/nM/s
same,kcat/Km,[7],1.2 10^-5/nM/s
same,kcat/Km,[8],1.9 10^-5/nM/s
same,kcat/Km,Cc1c(Cc2cncnc2N)csc1CCO,1.2 10^-5/nM/s
same,kcat/Km,[9],2.4 10^-5/nM/s
